# Calls of active or inactive are those of the source. The rule behind the calls is not given here.
# Tests used:
# [1] = Selectivity for human CB1 receptor over neuronal N receptor
# Homo sapiens [2] = organism: Homo sapiens; assay: Selectivity for human CB1 receptor over human ORL1 receptor
# [3] = Selectivity for human CB1 receptor over PCP receptor
# Homo sapiens [4] = organism: Homo sapiens; assay: Selectivity for human CB1 receptor over human glucocorticoid receptor
# Homo sapiens [5] = organism: Homo sapiens; assay: Selectivity for human CB1 receptor over human estrogen receptor
# [6] = Selectivity for human CB1 receptor over sigma receptor
# Homo sapiens [7] = organism: Homo sapiens; assay: Selectivity for human CB1 receptor over human progesterone receptor
# [8] = Selectivity for human CB1 receptor over androgen receptor
# Homo sapiens [9] = organism: Homo sapiens; assay: Selectivity for human CB1 receptor over human vanilloid V1a receptor
# Homo sapiens [10] = organism: Homo sapiens; assay: Selectivity for human CB1 receptor over human vanilloid V2 receptor
# [11] = Selectivity for human CB1 receptor over L type calcium channel at DHP site
# [12] = Selectivity for human CB1 receptor over L type calcium channel at diltiazem site
# [13] = Selectivity for human CB1 receptor over L type calcium channel at verapamil site
# [14] = Selectivity for human CB1 receptor over K ATP channel
# [15] = Selectivity for human CB1 receptor over Kv channel
# [16] = Selectivity for human CB1 receptor over sodium channel
# [17] = Selectivity for human CB1 receptor over chloride channel
# Homo sapiens [18] = organism: Homo sapiens; assay: Selectivity for human CB1 receptor over human NET
# [19] = Selectivity for human CB1 receptor over DAT
# [20] = Selectivity for human CB1 receptor over GABA transporter
# [21] = Selectivity for human CB1 receptor over choline transporter
# Homo sapiens [22] = organism: Homo sapiens; assay: Selectivity for human CB1 receptor over human bradykinin B2 receptor
# [23] = Selectivity for human CB1 receptor over BZD receptor
# Homo sapiens [24] = organism: Homo sapiens; assay: Selectivity for human CB1 receptor over human adenosine A3 receptor
# Rattus norvegicus [25] = assay: Reduction in progression of body weight in diet-induced obesity Sprague-Dawley rat model at 1 mg/kg, po for 16 days; assay type: functional, organism-based; design: dose 1 mg/kg
# In short: (§1)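 Obese Sprague-Dawley rats (HFD 10 weeks from 3 weeks old, selected as >2 SD above chow controls), n = 9 per group, gavage-adapted 3 days, then dosed daily by gavage at 5:00 p.m. for 16 days in water with 7.5% gelatine and 0.62% NaCl, 2 mL/kg; body weight and food intake recorded daily.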
# Rattus norvegicus [26] = assay: Reduction in progression of body weight in diet-induced obesity Sprague-Dawley rat model at 3 mg/kg, po for 16 days; assay type: functional, organism-based; design: dose 3 mg/kg; in short: as §1
# Rattus norvegicus [27] = assay: Reduction in progression of body weight in diet-induced obesity Sprague-Dawley rat model at 10 mg/kg, po for 16 days; assay type: functional, organism-based; design: dose 10 mg/kg; in short: as §1
# [28] = Partition coefficient, log D at pH 6.5; assay type: physicochemical; settings: octanol/water
# Rattus norvegicus [29] = assay: Reduction in body fat in po dosed diet-induced obesity Sprague-Dawley rat model; assay type: functional, organism-based
# In short: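 Sprague-Dawley rats fed HFD from 3 weeks of age for 10 weeks; high responders (body weight exceeding chow controls by >2 SD) grouped n = 9. After 3 days gavage adaptation, daily oral dosing at 5:00 p.m. for 2 weeks in 7.5% gelatine/0.62% NaCl in water, 2 mL/kg. Fat and lean mass by MRI before and at end of treatment.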
# Homo sapiens [30] = organism: Homo sapiens; assay: Selectivity for human CB1 receptor over human CB2 receptor
# [31] = Selectivity for human CB1 receptor over adrenergic alpha-1 receptor
# [32] = Selectivity for human CB1 receptor over adrenergic alpha-2 receptor
# Homo sapiens [33] = organism: Homo sapiens; assay: Selectivity for human CB1 receptor over human adrenergic beta-1 receptor
# Homo sapiens [34] = organism: Homo sapiens; assay: Selectivity for human CB1 receptor over human AT2 receptor
# Homo sapiens [35] = organism: Homo sapiens; assay: Selectivity for human CB1 receptor over human CCK1 receptor
# Homo sapiens [36] = organism: Homo sapiens; assay: Selectivity for human CB1 receptor over human CCK2 receptor
# Homo sapiens [37] = organism: Homo sapiens; assay: Selectivity for human CB1 receptor over human dopamine D1 receptor
# Homo sapiens [38] = organism: Homo sapiens; assay: Selectivity for human CB1 receptor over human dopamine D2S receptor
# Homo sapiens [39] = organism: Homo sapiens; assay: Selectivity for human CB1 receptor over human dopamine D3 receptor
# Homo sapiens [40] = organism: Homo sapiens; assay: Selectivity for human CB1 receptor over human dopamine D4.4 receptor
# Homo sapiens [41] = organism: Homo sapiens; assay: Selectivity for human CB1 receptor over human ETB receptor
# [42] = Selectivity for human CB1 receptor over GABA receptor
# [43] = Selectivity for human CB1 receptor over NMDA receptor
# [44] = Selectivity for human CB1 receptor over histamine H1 receptor
# [45] = Selectivity for human CB1 receptor over histamine H2 receptor
# [46] = Selectivity for human CB1 receptor over histamine H3 receptor
# [47] = Selectivity for human CB1 receptor over peripheral imidazoline I1 receptor
# [48] = Selectivity for human CB1 receptor over central imidazoline I2 receptor
# Homo sapiens [49] = organism: Homo sapiens; assay: Selectivity for human CB1 receptor over human LTD4 receptor
# Homo sapiens [50] = organism: Homo sapiens; assay: Selectivity for human CB1 receptor over human MC4 receptor
# [51] = Selectivity for human CB1 receptor over muscarinic receptor
# Homo sapiens [52] = organism: Homo sapiens; assay: Selectivity for human CB1 receptor over human NK1 receptor
# Homo sapiens [53] = organism: Homo sapiens; assay: Selectivity for human CB1 receptor over human NK2 receptor
# [54] = Selectivity for human CB1 receptor over neuropeptide Y receptor
# Cannabinoid receptor 1 [55] = target: T1, Cannabinoid receptor 1 (Homo sapiens, UniProt P21554); assay: biochemical; assay type: cell-based, HEK293
# Cannabinoid receptor 1 [56] = target: T1, Cannabinoid receptor 1; assay: Activity at human CB1R expressed in HEK293 cells assessed as intracellular cAMP level; assay type: functional, cell-based
# Liver microsomes [57] = assay: Clearance in human liver microsomes; assay type: ADME, Microsome; settings: microsomes
# In short: (§2)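 Test compound at 2 µM incubated with liver microsomes (0.5 mg protein/mL) in 50 mM potassium phosphate pH 7.4 at 37 °C. Reaction started with an NADPH-generating system (glucose-6-phosphate 3.2 mM, NADP 2.6 mM, MgCl2 6.5 mM). Six samples over 30 min, quenched in methanol with internal standard, then LC-MS/MS for substrate depletion. CLint taken from the first-order decay, normalized to protein.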
# Liver microsomes [58] = assay: Clearance in rat liver microsomes; assay type: ADME, Microsome; settings: microsomes; in short: as §2
# [59] = Aqueous solubility at pH 6.5 by lyophilisation solubility assay; assay type: physicochemical
# In short: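 Duplicate samples from 10 mM DMSO stock; DMSO evaporated 1 h, residue taken up in 50 mM phosphate buffer pH 6.5, stirred 1 h, shaken 2 h, left overnight. Filtrate and 1/10 dilution read by direct UV or HPLC-UV against four-point calibration; range for MW 500 0-666 µg/mL; >80% dissolved reported as greater-than.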
# [60] = Permeability from apical to basolateral side of human Caco-2 cell membrane; assay type: ADME, cell-based; settings: read-out: permeability
# [61] = Solubility in fasted state stimulated intestinal fluid at pH 6.5; assay type: physicochemical; settings: fasted state simulated intestinal fluid
# [62] = Solubility in fed state stimulated intestinal fluid at pH 6.6; assay type: physicochemical; settings: fed state simulated intestinal fluid
# In short: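 Excess compound (about 1-2 mg) was placed in about […] of 50 mM fed-state simulated intestinal fluid at room temperature. Final pH was measured the next day, then samples were filtered and quantified by HPLC against a five-dilution calibration.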
# T1 sequence (P21554 whole entry): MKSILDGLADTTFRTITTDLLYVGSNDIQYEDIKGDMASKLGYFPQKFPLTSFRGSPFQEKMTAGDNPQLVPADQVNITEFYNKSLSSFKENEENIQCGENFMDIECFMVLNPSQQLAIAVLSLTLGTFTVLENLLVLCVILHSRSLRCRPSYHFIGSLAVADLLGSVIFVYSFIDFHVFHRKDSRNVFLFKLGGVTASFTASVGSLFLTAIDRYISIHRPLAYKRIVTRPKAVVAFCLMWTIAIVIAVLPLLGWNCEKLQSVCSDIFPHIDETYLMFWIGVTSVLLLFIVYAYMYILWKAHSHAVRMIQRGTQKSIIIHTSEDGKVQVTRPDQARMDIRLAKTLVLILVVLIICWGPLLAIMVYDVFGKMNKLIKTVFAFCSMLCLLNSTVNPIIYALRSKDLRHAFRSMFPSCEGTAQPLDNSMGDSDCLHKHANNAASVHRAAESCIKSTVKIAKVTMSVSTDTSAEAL
structure (smiles),measurement,setting,value
O=C(c1cc2c(cc1F)O[C@](c1ccc(F)cc1)(c1ccc(Cl)cc1Cl)O2)N1CCOCC1,Selectivity ratio,[1],300
same,Selectivity ratio,Homo sapiens [2],300
same,Selectivity ratio,[3],300
same,Selectivity ratio,Homo sapiens [4],300
same,Selectivity ratio,Homo sapiens [5],300
same,Selectivity ratio,[6],300
same,Selectivity ratio,Homo sapiens [7],300
same,Selectivity ratio,[8],300
same,Selectivity ratio,Homo sapiens [9],300
same,Selectivity ratio,Homo sapiens [10],300
same,Selectivity ratio,[11],300
same,Selectivity ratio,[12],300
same,Selectivity ratio,[13],300
same,Selectivity ratio,[14],300
same,Selectivity ratio,[15],300
same,Selectivity ratio,[16],300
same,Selectivity ratio,[17],300
same,Selectivity ratio,Homo sapiens [18],300
same,Selectivity ratio,[19],300
same,Selectivity ratio,[20],300
same,Selectivity ratio,[21],300
same,Selectivity ratio,Homo sapiens [22],300
same,Selectivity ratio,[23],300
same,Selectivity ratio,Homo sapiens [24],300
same,Activity,Rattus norvegicus [25],Active
same,Activity,Rattus norvegicus [26],Active
same,Activity,Rattus norvegicus [27],Active
same,logD,[28],> 4
same,Activity,Rattus norvegicus [29],Active
same,Selectivity ratio,Homo sapiens [30],> 1000
same,Selectivity ratio,[31],300
same,Selectivity ratio,[32],300
same,Selectivity ratio,Homo sapiens [33],300
same,Selectivity ratio,Homo sapiens [34],300
same,Selectivity ratio,Homo sapiens [35],300
same,Selectivity ratio,Homo sapiens [36],300
same,Selectivity ratio,Homo sapiens [37],300
same,Selectivity ratio,Homo sapiens [38],300
same,Selectivity ratio,Homo sapiens [39],300
same,Selectivity ratio,Homo sapiens [40],300
same,Selectivity ratio,Homo sapiens [41],300
same,Selectivity ratio,[42],300
same,Selectivity ratio,[43],300
same,Selectivity ratio,[44],300
same,Selectivity ratio,[45],300
same,Selectivity ratio,[46],300
same,Selectivity ratio,[47],300
same,Selectivity ratio,[48],300
same,Selectivity ratio,Homo sapiens [49],300
same,Selectivity ratio,Homo sapiens [50],300
same,Selectivity ratio,[51],300
same,Selectivity ratio,Homo sapiens [52],300
same,Selectivity ratio,Homo sapiens [53],300
same,Selectivity ratio,[54],300
same,Ki,Cannabinoid receptor 1 [55],3.3 nM
same,EC50,Cannabinoid receptor 1 [56],8 nM
same,clearance,Liver microsomes [57],11 µL/min/mg
same,clearance,Liver microsomes [58],27 µL/min/mg
same,solubility,[59],< 1 µg/mL
same,Papp A→B,[60],10.6 ×10⁻⁶ cm/s
same,solubility,[61],129 µg/mL
same,solubility,[62],445 µg/mL

# Source: ChEMBL document CHEMBL1142431, “Benzodioxoles: novel cannabinoid-1 receptor inverse agonists for the treatment of obesity” (J Med Chem, 2008)
